Measured values from ChEMBL document CHEMBL1153726, “Synthesis and anticancer activity of sclerophytin-inspired hydroisobenzofurans” (Bioorg Med Chem Lett, 2009).

Columns and labels:
Assay type in all cases: functional
HL-60(TB) = assay: Growth inhibition of human HL-60(TB) cells at 10 nM after 96 hrs by MTT assay; design: scale not given: the % may be the effect or the level left
T47D = assay: Growth inhibition of human T47D cells at 1 nM after 96 hrs by MTT assay; design: scale not given: the % may be the effect or the level left
UO-31 = assay: Growth inhibition of human UO31 cells at 1 nM after 96 hrs by MTT assay; design: scale not given: the % may be the effect or the level left
OVCAR-4 = assay: Growth inhibition of human OVCAR4 cells at 1 nM after 96 hrs by MTT assay; design: scale not given: the % may be the effect or the level left
IGROV-1 [1] = assay: Growth inhibition of human IGROV1 cells at 1 nM after 96 hrs by MTT assay; design: scale not given: the % may be the effect or the level left
SK-MEL-2 [2] = assay: Growth inhibition of human SK-MEL-2 cells at 1 nM after 96 hrs by MTT assay; design: scale not given: the % may be the effect or the level left
HCT-116 = assay: Growth inhibition of human HCT116 cells at 1 nM after 96 hrs by MTT assay; design: scale not given: the % may be the effect or the level left
SK-OV-3 [3] = assay: Growth inhibition of human SKOV3 cells at 10 uM after 96 hrs by MTT assay; design: scale not given: the % may be the effect or the level left
UACC-62 = assay: Growth inhibition of human UACC62 cells at 10 uM after 96 hrs by MTT assay; design: scale not given: the % may be the effect or the level left
LOX IMVI = assay: Growth inhibition of human LOXIMVI cells at 10 uM after 96 hrs by MTT assay; design: scale not given: the % may be the effect or the level left
HCT-15 = assay: Growth inhibition of human HCT15 cells at 10 uM after 96 hrs by MTT assay; design: scale not given: the % may be the effect or the level left
NCI-H460 [4] = assay: Growth inhibition of human NCI-H460 cells at 10 uM after 96 hrs by MTT assay; design: scale not given: the % may be the effect or the level left
CCRF-CEM = assay: Growth inhibition of human CCRF-CEM cells at 10 uM after 96 hrs by MTT assay; design: scale not given: the % may be the effect or the level left
U-251 = assay: Growth inhibition of human U251 cells after 96 hrs by MTT assay; conditions: U-251, 96 h
Summary of the method: (§1)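 Tested in the NCI 60-cell-line panel in five-dose format; GI50 and LC50 values reported for each cell line.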

MDA-MB-435 = assay: Growth inhibition of human MDA-MB-435 cells after 96 hrs by MTT assay; conditions: MDA-MB-435, 96 h
Summary of the method: (§2)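 Run in the NCI 60 human tumour cell line panel as a five-dose assay. GI50 and LC50 were reported for each cell line.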

SK-MEL-2 [5] = assay: Growth inhibition of human SK-MEL-2 cells after 96 hrs by MTT assay; conditions: SK-MEL-2, 96 h; summary of the method: as §1
OVCAR-3 = assay: Growth inhibition of human OVCAR-3 cells after 96 hrs by MTT assay; conditions: OVCAR-3, 96 h; summary of the method: as §1
OVCAR-8 = assay: Growth inhibition of human OVCAR8 cells after 96 hrs by MTT assay; conditions: OVCAR-8, 96 h; summary of the method: as §1
MDA-MB-468 [6] = assay: Growth inhibition of human MDA-MB-468 cells after 96 hrs by MTT assay; conditions: MDA-MB-468, 96 h; summary of the method: as §2
NCI-H460 [7] = assay: Growth inhibition of human NCI-H460 cells after 96 hrs by MTT assay; conditions: NCI-H460, 96 h; summary of the method: as §2
[8] = Growth inhibition of human Hs 578T cells at 1 uM after 96 hrs by MTT assay; design: scale not given: the % may be the effect or the level left
PC-3 = assay: Growth inhibition of human PC3 cells at 1 uM after 96 hrs by MTT assay; design: scale not given: the % may be the effect or the level left
RXF 393 [9] = assay: Growth inhibition of human RXF393 cells at 1 uM after 96 hrs by MTT assay; design: scale not given: the % may be the effect or the level left
MDA-MB-468 [10] = assay: Growth inhibition of human MDA-MB-468 cells at 100 nM after 96 hrs by MTT assay; design: scale not given: the % may be the effect or the level left
RXF 393 [11] = assay: Growth inhibition of human RXF393 cells at 100 nM after 96 hrs by MTT assay; design: scale not given: the % may be the effect or the level left
IGROV-1 [12] = assay: Growth inhibition of human IGROV1 cells at 100 nM after 96 hrs by MTT assay; design: scale not given: the % may be the effect or the level left
M14 = assay: Growth inhibition of human M14 cells at 100 nM after 96 hrs by MTT assay; design: scale not given: the % may be the effect or the level left
COLO 205 = assay: Growth inhibition of human COLO205 cells at 100 nM after 96 hrs by MTT assay; design: scale not given: the % may be the effect or the level left
NCI-H322M [13] = assay: Growth inhibition of human NCI-H322M cells at 100 nM after 96 hrs by MTT assay; design: scale not given: the % may be the effect or the level left
EKVX = assay: Growth inhibition of human EKVX cells at 100 nM after 96 hrs by MTT assay; design: scale not given: the % may be the effect or the level left
A549 = assay: Growth inhibition of human A549 cells at 100 nM after 96 hrs by MTT assay; design: scale not given: the % may be the effect or the level left
MDA-MB-231 = assay: Growth inhibition of human MDA-MB-231 cells at 10 nM after 96 hrs by MTT assay; design: scale not given: the % may be the effect or the level left
SK-OV-3 [14] = assay: Growth inhibition of human SKOV3 cells at 10 nM after 96 hrs by MTT assay; design: scale not given: the % may be the effect or the level left
IGROV-1 [15] = assay: Growth inhibition of human IGROV1 cells at 10 nM after 96 hrs by MTT assay; design: scale not given: the % may be the effect or the level left
SK-MEL-5 = assay: Growth inhibition of human SK-MEL-5 cells at 10 nM after 96 hrs by MTT assay; design: scale not given: the % may be the effect or the level left
NCI-H322M [16] = assay: Growth inhibition of human NCI-H322M cells at 10 nM after 96 hrs by MTT assay; design: scale not given: the % may be the effect or the level left
NCI-H23 = assay: Growth inhibition of human NCI-H23 cells at 10 nM after 96 hrs by MTT assay; design: scale not given: the % may be the effect or the level left
SF-539 = assay: Growth inhibition of human SF539 cells at 1 uM after 96 hrs by MTT assay; design: scale not given: the % may be the effect or the level left
HOP-92 = assay: Growth inhibition of human HOP92 cells at 1 uM after 96 hrs by MTT assay; design: scale not given: the % may be the effect or the level left
MOLT-4 = assay: Growth inhibition of human MOLT4 cells at 1 uM after 96 hrs by MTT assay; design: scale not given: the % may be the effect or the level left
[17] = read-out: LC50 (the source's name)
[18] = read-out: Log10GI50 (converted)
[19] = read-out: Log10LC50 (converted)

Which Activity (HL-60(TB)) does the source give for C=C(C)[C@H]1CC=C(C)C2=CO[C@@H](c3ccccc3F)[C@@H]21 here?
Its Activity is 104%.

What about the Activity (T47D) of the same compound?
Its Activity is 98%.

And the Activity (UO-31)?
Its Activity is 89%.

What about the Activity (OVCAR-4) of the same compound?
The Activity was 91%.

What about the Activity (IGROV-1 [1]) of the same compound?
Its Activity is 91%.

And the Activity (SK-MEL-2 [2])?
The Activity was 88%.

And the Activity (HCT-116)?
The Activity was 102%.

What about the Activity (SK-OV-3 [3]) of the same compound?
Its Activity is 93.49%.

And the Activity (UACC-62)?
The Activity was 54.63%.

And the Activity (LOX IMVI)?
Its Activity is 89.75%.

What about the Activity (HCT-15) of the same compound?
The Activity was 103.41%.

And the Activity (NCI-H460 [4])?
The Activity was 92.68%.

What about the Activity (CCRF-CEM) of the same compound?
Its Activity is 68.96%.

And the GI50 (U-251; read-out: GI50)?
Its GI50 is 3.06 µM.

And the CC50 (U-251; [17])?
The CC50 was 37.7 µM.

And the GI50 (U-251; [18])?
The GI50 was 3.09 µM.

And the CC50 (U-251; [19])?
The CC50 was 38 µM.

And the TGI (U-251; read-out: Log10TGI (converted))?
Its TGI is 14.1 µM.

And the TGI (U-251; read-out: TGI)?
Its TGI is 14.2 µM.

And the GI50 (MDA-MB-435; read-out: GI50)?
The GI50 was 2.65 µM.

What about the LC50 (MDA-MB-435; read-out: LC50) of the same compound?
Its LC50 is 66.3 µM.

And the GI50 (MDA-MB-435; [18])?
The GI50 was 2.63 µM.

And the LC50 (MDA-MB-435; [19])?
The LC50 was 66.1 µM.

What about the TGI (MDA-MB-435; read-out: Log10TGI (converted)) of the same compound?
The TGI was 11.5 µM.

What about the TGI (MDA-MB-435; read-out: TGI) of the same compound?
The TGI was 11.4 µM.

What about the GI50 (SK-MEL-2 [5]; read-out: GI50) of the same compound?
The GI50 was 3.74 µM.

What about the CC50 (SK-MEL-2 [5]; [17]) of the same compound?
Its CC50 is 55.2 µM.

And the GI50 (SK-MEL-2 [5]; [18])?
The GI50 was 3.72 µM.

And the CC50 (SK-MEL-2 [5]; [19])?
The CC50 was 55 µM.

What about the TGI (SK-MEL-2 [5]; read-out: Log10TGI (converted)) of the same compound?
Its TGI is 19.1 µM.

What about the TGI (SK-MEL-2 [5]; read-out: TGI) of the same compound?
The TGI was 19.2 µM.

And the GI50 (OVCAR-3; read-out: GI50)?
Its GI50 is 3.24 µM.

What about the CC50 (OVCAR-3; [17]) of the same compound?
Its CC50 is 36.5 µM.

And the GI50 (OVCAR-3; [18])?
The GI50 was 3.24 µM.

And the CC50 (OVCAR-3; [19])?
Its CC50 is 36.3 µM.

And the TGI (OVCAR-3; read-out: Log10TGI (converted))?
The TGI was 12.9 µM.

What about the TGI (OVCAR-3; read-out: TGI) of the same compound?
Its TGI is 12.8 µM.

What about the GI50 (OVCAR-8; read-out: GI50) of the same compound?
Its GI50 is 11.9 µM.

What about the CC50 (OVCAR-8; [17]) of the same compound?
The CC50 was 79 µM.

What about the GI50 (OVCAR-8; [18]) of the same compound?
Its GI50 is 11.7 µM.

What about the CC50 (OVCAR-8; [19]) of the same compound?
The CC50 was 79.4 µM.

And the TGI (OVCAR-8; read-out: Log10TGI (converted))?
Its TGI is 30.9 µM.

And the TGI (OVCAR-8; read-out: TGI)?
Its TGI is 30.6 µM.

What about the GI50 (MDA-MB-468 [6]; read-out: GI50) of the same compound?
Its GI50 is 1.43 µM.

What about the CC50 (MDA-MB-468 [6]; [17]) of the same compound?
The CC50 was 66.1 µM.

And the GI50 (MDA-MB-468 [6]; [18])?
The GI50 was 1.45 µM.

And the CC50 (MDA-MB-468 [6]; [19])?
The CC50 was 66.1 µM.

And the TGI (MDA-MB-468 [6]; read-out: Log10TGI (converted))?
The TGI was 14.1 µM.

What about the TGI (MDA-MB-468 [6]; read-out: TGI) of the same compound?
Its TGI is 14.1 µM.

And the GI50 (NCI-H460 [7]; read-out: GI50)?
Its GI50 is 4.24 µM.

And the CC50 (NCI-H460 [7]; [17])?
Its CC50 is 43.4 µM.

And the GI50 (NCI-H460 [7]; [18])?
Its GI50 is 4.27 µM.

What about the CC50 (NCI-H460 [7]; [19]) of the same compound?
Its CC50 is 43.7 µM.

And the TGI (NCI-H460 [7]; read-out: Log10TGI (converted))?
The TGI was 17.4 µM.

And the TGI (NCI-H460 [7]; read-out: TGI)?
The TGI was 17.5 µM.

And the Activity [8]?
Its Activity is 28%.

And the Activity (PC-3)?
Its Activity is 20%.

And the Activity (RXF 393 [9])?
The Activity was 44%.

What about the Activity (MDA-MB-468 [10]) of the same compound?
Its Activity is 57%.

What about the Activity (RXF 393 [11]) of the same compound?
Its Activity is 84%.

And the Activity (IGROV-1 [12])?
The Activity was 83%.

And the Activity (M14)?
Its Activity is 80%.

What about the Activity (COLO 205) of the same compound?
Its Activity is 92%.

And the Activity (NCI-H322M [13])?
The Activity was 79%.

What about the Activity (EKVX) of the same compound?
The Activity was 80%.

What about the Activity (A549) of the same compound?
The Activity was 95%.

What about the Activity (MDA-MB-231) of the same compound?
The Activity was 89%.

And the Activity (SK-OV-3 [14])?
The Activity was 100%.

What about the Activity (IGROV-1 [15]) of the same compound?
The Activity was 85%.

And the Activity (SK-MEL-5)?
The Activity was 88%.

What about the Activity (NCI-H322M [16]) of the same compound?
The Activity was 84%.

What about the Activity (NCI-H23) of the same compound?
The Activity was 92%.

And the Activity (SF-539)?
The Activity was 43%.

What about the Activity (HOP-92) of the same compound?
The Activity was -14%.

What about the Activity (MOLT-4) of the same compound?
The Activity was -15%.
